An excerpt weighted towards active compounds, which were near 3.1% of everything screened.
CSN inh: blocks human CSN-mediated cullin deneddylation | Q92905 | Purified CSN, SCF-Nedd8-OG deneddylation, fluorescence polarization | inhibition, % at 12.5 µM | 360,000 tested, 0.38% active | AID 651999;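 active = pattern-corrected inhibition above about 35%, with an unprinted fluorescence ratio check between 0.5 and 1.5, limit read from the data, passing the limit was not always enough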;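 note: 0% = enzyme with substrate and 100% = substrate without enzyme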
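Detection – fluorescence polarization · System – HEK293T-derived human Csn5 enzyme · Controls – substrate-only high control, full reaction low control · Timing – 90 min, room temperature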
UHRF1 MBD2 ctr: UHRF1 methyl-DNA binding inhibition | AID 687016 | inhibition, % at 4.4 µM | UHRF1 binding to methylated oligo, TR-FRET | 370,000 tested, 0.75% active; in the data active = inhibition above about 21%;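 note: UHRF1 SRA domain binding a hemimethylated CpG hairpin DNA probe; 0% = median of test compound wells and 100% = reference inhibitor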
ATG4B inhibitor: inhibitors of human ATG4B cysteine protease; inhibition, % at 8.33 µM; Q9Y4P1; 340,000 tested, 0.51% active; ATG4B cleavage of LC3-PLA2, NBD-HPC fluorescence, 1 h; in the data active = inhibition above about 40%
LEDGF integ inh: blocks HIV-1 LEDGF/p75-dependent DNA integration | TR-FRET IN-LEDGF/p75 DNA integration, Eu/Cy5 | inhibition, % at 3.7 µM | 370,000 tested, 0.64% active | AID 743269;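 active = inhibition above the screen-wide mean plus 3 SD, cut at about 13% in these data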;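 note: signal is the Cy5 over europium emission ratio at 671 and 618 nm; 0% = plate median of compound wells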
rCAG RNA binder: binds r(CAG) RNA repeats | r(CAG) RNA repeat, TO-PRO-1 dye displacement fluorescence | inhibition, % at 3 µM | 370,000 tested, 1.3% active | AID 651821;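 active = inhibition above the plate cutoff, the mean of all test compounds on that plate plus 3 SD, cut at about 35% in these data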;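 note: 0% = DMSO alone and 100% = 100 µM mitoxantrone as full dye displacement; higher means more dye released from RNA so lower well fluorescence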
MBD2 DNA inh: inhibitors of human MBD2 binding to methylated oligonucleotide | TR-FRET | inhibition, % at 4.4 µM | 370,000 tested, 0.31% active | AID 686964; in the data active = inhibition above about 13%
Target sequence (Q9UBB5 whole entry, looked up): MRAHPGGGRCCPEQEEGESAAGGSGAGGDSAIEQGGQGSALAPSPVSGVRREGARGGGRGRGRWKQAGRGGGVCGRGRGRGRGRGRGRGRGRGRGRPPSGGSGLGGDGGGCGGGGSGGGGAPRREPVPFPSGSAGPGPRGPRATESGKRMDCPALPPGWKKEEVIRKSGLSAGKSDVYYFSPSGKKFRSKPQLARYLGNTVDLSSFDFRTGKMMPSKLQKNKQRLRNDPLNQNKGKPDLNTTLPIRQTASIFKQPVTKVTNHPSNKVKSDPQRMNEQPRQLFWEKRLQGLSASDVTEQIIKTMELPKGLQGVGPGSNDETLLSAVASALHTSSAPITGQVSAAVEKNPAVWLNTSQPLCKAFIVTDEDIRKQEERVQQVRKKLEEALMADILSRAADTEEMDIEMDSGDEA
rCAG binder conf: r(CAG) RNA repeat binding, confirmation; inhibition, % at 3 µM; TO-PRO-1 dye displacement fluorescence; shares compounds with rCAG RNA binder; 4,300 tested, 70% active;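 active = inhibition above a per-plate cutoff, the mean inhibition of sample wells plus 3 SD, cut at about 35% in these data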;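 note: loss of TO-PRO-1 fluorescence as compound displaces dye from 1x1 AA loop RNA; 0% = DMSO only wells and 100% = 100 µM mitoxantrone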
DNA CAG counter: disrupts DNA CAG TO-PRO-1 complex, flagging rCAG hits; shares compounds with rCAG RNA binder; inhibition, % at 3 µM; d(CAG) DNA oligo TO-PRO-1 dye displacement, fluorescence; 4,300 tested, 94% active;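 active = inhibition above its plate's cutoff, the mean test-well inhibition plus 3 SD, cut at about 4.8% in these data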;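 note: 0% = DNA dye mix with DMSO and 100% = 100 µM mitoxantrone; hits displace the dye from DNA and so lower well fluorescence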
CSN5 deneddyl: validation of inhibitors of human CSN-mediated cullin deneddylation; Csn5 deneddylation of SCF-Nedd8OG, fluorescence polarization, 90 min; 540 tested, 62% active; AID 720654; shares compounds with CSN inh; inhibition, % at 16.6 µM; in the data active = inhibition above about 50%;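 note: 0% = DMSO with enzyme and 100% = no enzyme wells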
MMP2 cntr CSN: counter-screen for CSN deneddylation inhibitors: human MMP-2 inhibition; shares compounds with CSN inh; recombinant MMP-2, FRET substrate fluorescence, 60 min; inhibition, % at 16.6 µM; 540 tested, 33% active;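 active = corrected plate-normalized z-score of 5 or more, or -5 or less, or inhibition of 15% or more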;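 note: plate controls were DMSO wells with enzyme for no effect and buffer wells lacking MMP-2 for full effect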
Thrombin counter: counter-screen for CSN deneddylation inhibitors: bovine thrombin inhibition; bovine thrombin cleavage of Ub4-pepOG, fluorescence polarization; shares compounds with CSN inh; inhibition, % at 16.6 µM; 540 tested, 49% active;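 active = inhibition at or above a set limit, with a fluorescence interference ratio between 0.5 and a set maximum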
An asterisk follows results filed as active; i = inactive; . = no result given; ! = not active in a repeat.

SMILES | CSN inh | UHRF1 MBD2 ctr | ATG4B inhibitor | LEDGF integ inh | rCAG RNA binder | MBD2 DNA inh | rCAG binder conf | DNA CAG counter | others
c1nc(NCC2CCCC2)c2cc(-c3ccc4c(c3)OCO4)ccc2n1 | . | 1.5 | . | 3.6 | . | 2.6 | . | .
Cc1ccc(S(=O)(=O)/N=C2\C=C(Nc3cccc(C(=O)O)c3)C(=O)c3ccccc32)c(C)c1 | 12.8 | 1.9 | 35.1 | 10.9 | 75.5* | -1.8 | 82.6* | 50.0*
Cc1cc(C)c2nc(N3C(=O)C(O)=C(C(=O)c4ccco4)C3c3ccco3)sc2c1 (stereo unspecified) | 35.0* | 4.0 | 10.9 | 7.6 | 81.1* | -0.3 | 82.2* | 49.2* | MMP2 cntr CSN=9.6;Thrombin counter=-6.4
CCOC(=O)Cc1nc(N2CCN(Cc3cccc4c3OCO4)CC2)c2c(C)c(C(=O)OCC)sc2n1 | . | -0.2 | . | 1.9 | 5.4 | -2.3 | . | .
COc1cc([N+](=O)[O-])cc(/C=N/NC(=O)C(C)Nc2cccc3ccccc23)c1O (stereo unspecified) | -7.8 | -5.2 | -1.9 | -0.4 | 79.2* | 1.4 | 66.7* | 30.1*
COc1ccc(NC(=O)N2CCC(c3nc4ccc(Cl)cc4[nH]3)CC2)cc1OC | . | -2.0 | . | 0.6 | 7.1 | 2.3 | . | .
Cc1cc(-c2nc3ccccc3s2)ccc1N | 1.9 | -1.0 | -4.6 | -7.2 | 7.4 | 1.2 | . | .
CCCCCCSc1nc(O)c(C2OC(=O)c3c2ccc(OC)c3OC)c(=O)n1CC (stereo unspecified) | 3.2 | 1.4 | 25.2 | 6.9 | 38.6* | 6.0 | 35.9* | 8.3*
Cc1noc(NS(=O)(=O)c2ccc(NC(=O)c3ccc(N4C(=O)c5ccccc5C4=O)cc3)cc2)c1C | -7.3 | 0.0 | -0.8 | 2.6 | 73.5* | -2.5 | 59.0* | 25.5*
C[C@@H]1OCN(C)[C@H]2C[C@H]3c4[nH]c5cccc(-c6cccc(F)c6)c5c4CCN3C(=O)[C@@H]12 | . | 0.4 | . | -4.3 | 2.9 | 0.2 | . | .
O=[N+]([O-])c1ccc(/C=C/c2ccncc2)cc1 | 2.2 | 0.5 | -7.9 | 2.8 | 1.3 | 2.8 | . | .
CCC1CCc2sc(C(=O)N(C)CC(=O)Nc3ccc(OC)cc3)cc2C1 (stereo unspecified) | 2.9 | 0.0 | -0.2 | 7.0 | 8.6 | -5.4 | . | .
O=C(O)c1ccc(N2N=C(c3ccccc3)CC2c2ccccc2)cc1 (stereo unspecified) | -3.6 | -0.5 | 6.6 | -0.6 | 43.8* | -1.8 | 46.9* | 12.4*
N=C(N)c1ccc(N)cc1 | 5.3 | -0.1 | -1.0 | -0.1 | 2.3 | 2.4 | . | .
CNc1ccccc1 | 3.9 | 3.4 | 3.2 | -3.1 | 0.3 | 0.2 | . | .
CCCCCc1ccc(-c2n[nH]c(=O)c3ccccc23)cc1 | . | 1.0 | . | -4.1 | -1.1 | 6.8 | . | .
COc1ccc(Oc2ccc(/C=C/C(=O)c3ccc(O)cc3)cc2[N+](=O)[O-])cc1 | 2.9 | -2.2 | -4.7 | -1.3 | 36.5* | -1.9 | 22.7 | 10.7*
O=C(O)CN1C(=O)/C(=C/c2ccc(SCc3ccccc3)o2)SC1=S | 87.2* | 8.2 | 4.0 | 11.2 | 40.7* | -0.7 | 59.4* | 31.4* | CSN5 deneddyl=88.3*;MMP2 cntr CSN=13.4;Thrombin counter=96.4*

Bioassay records as filed in PubChem.
